Experiments:
Norovirus = assay: Antiviral activity against HG23 cells harboring Norovirus replicon assessed as decrease in viral RNA level measured after 48 hrs by qRT-PCR analysis; format: functional, cell-based; conditions: HG23, 48 h
Outline: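 One-day-old HG23 cells (Norwalk virus replicon-bearing) exposed to 1.0–100 μM compound for 48 h; total RNA extracted and norovirus RNA quantified by qRT-PCR, normalized to β-actin. Percent reduction versus mock-treated cells used to calculate EC50; at least two independent experiments.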

[1] = Cytotoxicity against human HG23 cells after 72 hrs by CytoTox-96 non-radioactive cytotoxicity assay; format: cell-based; conditions: hg23, 72 h

Compound	EC50 (Norovirus)	CC50 [1]
CC(C)C[C@@H]1NC(=O)[C@@H](NC(=O)OCc2ccccc2)Cc2cn(nn2)CCCNC(=O)CC[C@@H](C=O)NC1=O	81.5 µM	> 100 µM
CC(C)C[C@@H]1NC(=O)[C@@H](NC(=O)OCc2ccccc2)Cc2cn(nn2)CCCCCCNC(=O)CC[C@@H](C=O)NC1=O	42.1 µM	> 100 µM
CC(C)C[C@@H]1NC(=O)[C@@H](NC(=O)OCc2ccccc2)Cc2cn(nn2)CCCCCNC(=O)CC[C@@H](C=O)NC1=O	6.2 µM	> 100 µM
CC(C)C[C@@H]1NC(=O)[C@@H](NC(=O)OCc2ccccc2)Cc2cn(nn2)CCCCNC(=O)CC[C@@H](C=O)NC1=O	46.3 µM	> 100 µM
O=C[C@@H]1CCC(=O)NCCCCCCn2cc(nn2)C[C@H](NC(=O)OCc2ccccc2)C(=O)N[C@@H](Cc2ccccc2)C(=O)N1	29.5 µM	> 100 µM
CC(C)C[C@@H]1NC(=O)[C@@H](NC(=O)OCc2ccccc2)CCCn2cc(nn2)CNC(=O)CC[C@@H](C=O)NC1=O	8.5 µM	
O=C[C@@H]1CCC(=O)NCCCn2cc(nn2)C[C@H](NC(=O)OCc2ccccc2)C(=O)N[C@@H](CC2CCCCC2)C(=O)N1	16.1 µM	> 100 µM
O=C[C@@H]1CCC(=O)NCCCCCCn2cc(nn2)C[C@H](NC(=O)OCc2ccccc2)C(=O)N[C@@H](CC2CCCCC2)C(=O)N1	88.3 µM	> 100 µM
O=C[C@@H]1CCC(=O)NCCCCn2cc(nn2)C[C@H](NC(=O)OCc2ccccc2)C(=O)N[C@@H](CC2CCCCC2)C(=O)N1	30.5 µM	> 100 µM
O=C[C@@H]1CCC(=O)NCCCCCn2cc(nn2)C[C@H](NC(=O)OCc2ccccc2)C(=O)N[C@@H](CC2CCCCC2)C(=O)N1	3.8 µM	> 100 µM
CC(C)C[C@@H]1NC(=O)[C@@H](NC(=O)OCc2ccccc2)Cc2cn(nn2)CCNC(=O)CC[C@@H](C=O)NC1=O	53.2 µM	> 100 µM
O=C[C@@H]1CCC(=O)NCCn2cc(nn2)C[C@H](NC(=O)OCc2ccccc2)C(=O)N[C@@H](CC2CCCCC2)C(=O)N1	25.5 µM	> 100 µM

From ChEMBL document CHEMBL3826964, “Structure-based design and synthesis of triazole-based macrocyclic inhibitors of norovirus protease: Structural, biochemical, spectroscopic, and antiviral studies” (Eur J Med Chem, 2016)
